Results from different studies.
Each line is one published result; the experiments were not run side by side.
Target: Serine/threonine-protein kinase Chk1 (CHEK1, Homo sapiens, UniProt O14757)
One construct used (O14757 1-476): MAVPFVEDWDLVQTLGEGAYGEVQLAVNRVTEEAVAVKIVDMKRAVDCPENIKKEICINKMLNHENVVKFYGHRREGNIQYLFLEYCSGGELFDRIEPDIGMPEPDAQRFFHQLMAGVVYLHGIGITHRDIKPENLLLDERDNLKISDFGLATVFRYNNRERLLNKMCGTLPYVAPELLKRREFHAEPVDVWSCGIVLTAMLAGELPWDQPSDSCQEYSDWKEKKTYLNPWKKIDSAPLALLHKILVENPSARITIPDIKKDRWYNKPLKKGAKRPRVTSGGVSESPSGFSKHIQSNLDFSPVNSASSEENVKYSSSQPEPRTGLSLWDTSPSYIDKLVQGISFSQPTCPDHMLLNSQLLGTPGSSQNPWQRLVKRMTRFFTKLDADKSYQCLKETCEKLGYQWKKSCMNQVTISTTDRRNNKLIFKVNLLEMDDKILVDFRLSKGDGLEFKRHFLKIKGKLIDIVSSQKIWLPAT

`COc1ncccc1-c1cnn2ccc(N3CCN(C(=O)OC(C)C)CC3)nc12` has a remaining binding of 100% (binding, competition with immobilised ligand; 1 µM).
`Cc1nn(C)cc1-c1nc2c(N3CCN(Cc4ccc(Cl)cc4)CC3)c(Cl)cnc2[nH]1` gave a remaining binding of 100% (binding, competition with immobilised ligand; 1 µM).
`Nc1ncc(-c2nc(N3CCOCC3)nc(N3CCOCC3)n2)c(C(F)F)n1` has a remaining binding of 67% (binding, competition with immobilised ligand; 10 µM).
With `Cn1cc(-c2cc(F)cc(N3CCn4c(cc5c4CCCC5)C3=O)c2CO)cc(Nc2ccc(N3CCN(C4COC4)CC3)cn2)c1=O` the inhibition was 2% (enzyme activity, inhibitor; 0.1 µM).
For `CC(C)(C)c1cc(C=C(C#N)C#N)cc(Br)c1O`, the remaining activity was 100% (enzyme activity, inhibitor; 0.5 µM).
`COc1cc(Nc2ncc(F)c(Nc3ccc4c(n3)NC(=O)C(C)(C)O4)n2)cc(OC)c1OC` gave an inhibition of 62% (binding, competition with immobilised ligand; 10 µM).
With `Cn1cncc1[C@@](O)(COc1ccc(C#N)cc1-c1ccc(OC(F)(F)F)cc1)c1ccc(C#N)cc1` the remaining binding was 100% (cell-free assay, competition with immobilised ligand; 1 µM).
With `C#Cc1n[nH]c2c(-c3cn([C@@H](C)c4ccccn4)c(=O)[nH]c3=O)cc(F)cc12` the inhibition was -3.2% (enzyme activity, inhibitor; 0.1 µM).
The remaining signal of `O=c1[nH]c2ccccc2n1C1CCN(Cc2ccc(-c3[nH]c4cc5ncnc5cc4nc3-c3ccccc3)cc2)CC1` is reported as 107% (cell-free assay; 0.5 µM).
`Cn1cc(-c2cccc(N3CCc4c(sc5c4CC(C)(C)C5)C3=O)c2CO)cc(Nc2ccncn2)c1=O` gave an inhibition of 1% (enzyme activity, inhibitor; 1 µM).
For `C#Cc1n[nH]c2c(-c3cn([C@@H](C)c4ccccc4)c(=O)[nH]c3=O)cc(F)cc12`, the inhibition was -1.2% (enzyme activity, inhibitor; 0.1 µM).
